Experiments:
[1] = Cytotoxicity against human TZM-bl cells assessed as cell viability at 20 ug after 48 hrs by MTT assay; format: cell-based; conditions: read-out: Activity
How it was run: (§1)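 TZM-bl cells, 3 × 10³ per well, incubated 48 h at 37 °C in 5% CO₂ with or without compound. MTT (5 mg/mL reagent) added for 3 h, then solubilised in 20% SDS/50% DMF in PBS. OD read at 570 nm with 690 nm reference. Viability = [(OD treated − OD virus control)/(OD uninfected − OD virus control)] × 100.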

[2] = Cytotoxicity against human TZM-bl cells assessed as cell viability at 50 ug after 48 hrs by MTT assay; format: cell-based; conditions: read-out: Activity; how it was run: as §1
[3] = system: Human immunodeficiency virus 1; test: Antiviral activity against 0.025 MOI Human immunodeficiency virus 1 infected in human TZM-bl cells at 2 ug/ml after 48 hrs by beta-galactosidase assay; format: functional; conditions: Human immunodeficiency virus 1, TZM-bl
How it was run: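 TZM-bl cells, 2.0 × 10⁵ per well, cultured overnight at 37 °C in 5% CO₂. Virus with treatments added for 4 h. Cells then washed twice in serum-free DMEM and refed with DMEM + 10% FCS. Compounds re-added and cells incubated 48 h. Cells fixed in 1% glutaraldehyde for 10 min and stained 24 h at 37 °C. Blue foci counted microscopically; % inhibition = 100 − (foci treated/foci untreated infected × 100). AZT positive control.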

[4] = Cytotoxicity against human TZM-bl cells assessed as cell viability at 10 ug after 48 hrs by MTT assay; format: cell-based; conditions: read-out: Activity; how it was run: as §1
[5] = Cytotoxicity against human CEM cells expressing green fluorescent protein assessed as cell viability at 10 ug after 48 hrs by MTT assay; format: cell-based, CCRF-CEM; conditions: read-out: Activity
[6] = system: Human immunodeficiency virus 1; test: Antiviral activity against 0.05 MOI Human immunodeficiency virus 1 NL4.3 infected in human CEM cells expressing green fluorescent protein at 20 ug/ml after 8 days by fluorometric analysis; format: functional; conditions: Human immunodeficiency virus 1, NL4.3, CCRF-CEM, 192 h
How it was run: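 CEM-GFP cells seeded at 2.0 × 10⁵ cells/mL with compounds in duplicate. AZT ([…]) was the positive control; 50% ethanol and distilled water were vehicle controls. Cells incubated at 37 °C in 5% CO₂. On day 5, 0.4 mL of suspension was replaced with 1 mL fresh medium and compounds were re-added, then incubation continued. % inhibition = 100 − (GFP fluorescence treated/untreated infected × 100).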

[7] = Cytotoxicity against human TZM-bl cells assessed as cell viability at 100 ug after 48 hrs by MTT assay; format: cell-based; conditions: read-out: Activity; how it was run: as §1
[8] = Partition coefficient, log P of the compound; format: physicochemical; conditions: octanol/water
[9] = Cytotoxicity against human CEM cells expressing green fluorescent protein assessed as cell viability at 100 ug after 48 hrs by MTT assay; format: cell-based, CCRF-CEM; conditions: read-out: Activity
[10] = Cytotoxicity against human CEM cells expressing green fluorescent protein assessed as cell viability at 50 ug after 48 hrs by MTT assay; format: cell-based, CCRF-CEM; conditions: read-out: Activity
[11] = Cytotoxicity against human CEM cells expressing green fluorescent protein assessed as cell viability at 20 ug after 48 hrs by MTT assay; format: cell-based, CCRF-CEM; conditions: read-out: Activity

| logP [8] | SMILES | viability at 48 h, 20 ug [1] [%] | viability at 48 h, 50 ug [2] [%] | inhibition at 2 µg/mL [3] [%] | viability at 48 h, 10 ug [4] [%] | viability at 48 h, 10 ug [5] [%] | inhibition at 20 µg/mL [6] [%] | viability at 48 h, 100 ug [7] [%] | viability at 48 h, 100 ug [9] [%] | viability at 48 h, 50 ug [10] [%] | viability at 48 h, 20 ug [11] [%] |
| --- | --- | --- | --- | --- | --- | --- | --- | --- | --- | --- | --- |
| 2.19 | O=C1Nc2ccccc2[C@]12C[C@H]2CO | 98 | 92 | 4 | 99 | 96 | 6 | 89 | 90 | 92 | 95 |
| 1.95 | O=C1Nc2ccccc2[C@]12C[C@H]2CCl | 92 | 87 | 7 | 93 | 91 | 2 | 86 | 88 | 83 | 87 |
| 1.84 | O=C1Nc2ccc([N+](=O)[O-])cc2[C@]12C[C@H]2CCl | 102 | 101 | 6 | 102 | 101 | 4 | 92 | 76 | 103 | 118 |
| 1.89 | O=C1Nc2ccc(OC(F)(F)F)cc2[C@]12C[C@H]2CO | 93 | 62 | 10 | 90 | 91 | 7 | 60 | 3 | 33 | 72 |
| 0.54 | O=C1Nc2ccc([N+](=O)[O-])cc2[C@]12C[C@H]2CO | 107 | 104 | 5 | 100 | 119 | 3 | 109 | 116 | 122 | 127 |
| 2.44 | Cc1ccc2c(c1)[C@]1(C[C@H]1CCl)C(=O)N2 | 91 | 88 | 8 | 93 | 92 | 5 | 87 | 81 | 85 | 89 |
| 1.21 | Cc1ccc2c(c1)[C@]1(C[C@H]1CO)C(=O)N2 | 100 | 95 | 6 | 102 | 105 | 3 | 93 | 100 | 100 | 101 |
| 3.48 | O=C1Nc2ccc(OC(F)(F)F)cc2[C@]12C[C@H]2CCl | 95 | 66 | 9 | 91 | 94 | 3 | 60 | 2 | 37 | 74 |
